STAT1 activator: activators of IFN-gamma induced STAT1 signaling. NIH 3T3 STAT1-luciferase reporter, luminescence; 100% = IFN-gamma alone, no compound. activation (% of control), % at 5.5 µM. 200,000 tested, 2.6% active;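 active = activation above the screen-wide mean activation plus 3 SD, cut at about 130% in these data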;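 note: raw ratio to IFN-gamma control signal so 100% means no change and 0% no light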
APP 5'UTR act: activates APP 5'UTR luciferase reporter; SH-SY5Y APP 5'UTR luciferase reporter, luminescence; zero percent = DMSO vehicle wells; 190,000 tested, 1% active; activation, % at 2 µM;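 active = activation above a set limit, based on mean plus 3 SD of controls, cut at about 140% in these data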
AHR activator: activators of human aryl hydrocarbon receptor. AHR-responsive luciferase reporter cells, luminescence. activation, % at 5 µM. P35869. 320,000 tested, 2.5% active; in the data active = activation above about 47%;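 note: 0% = vehicle wells and 100% = reference agonist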
MDM2 E3 inh: blocks human Mdm2 ubiquitin ligase activity. Q00987. signal enhancement, % at 5 µM. AID 1230. cell-based MDM2 ubiquitination luciferase reporter, 2 h; 0 = plate control, 100 = twice control, blank-subtracted. 210,000 tested, 0.11% active;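 active = signal enhancement of 30% or more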;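 note: luminescence tracks abundance of the self-degrading MDM2-luciferase fusion protein; higher signal means inhibition of MDM2 E3 ligase activity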
Target sequence (Q00987 whole entry, looked up, the tested form may be a part): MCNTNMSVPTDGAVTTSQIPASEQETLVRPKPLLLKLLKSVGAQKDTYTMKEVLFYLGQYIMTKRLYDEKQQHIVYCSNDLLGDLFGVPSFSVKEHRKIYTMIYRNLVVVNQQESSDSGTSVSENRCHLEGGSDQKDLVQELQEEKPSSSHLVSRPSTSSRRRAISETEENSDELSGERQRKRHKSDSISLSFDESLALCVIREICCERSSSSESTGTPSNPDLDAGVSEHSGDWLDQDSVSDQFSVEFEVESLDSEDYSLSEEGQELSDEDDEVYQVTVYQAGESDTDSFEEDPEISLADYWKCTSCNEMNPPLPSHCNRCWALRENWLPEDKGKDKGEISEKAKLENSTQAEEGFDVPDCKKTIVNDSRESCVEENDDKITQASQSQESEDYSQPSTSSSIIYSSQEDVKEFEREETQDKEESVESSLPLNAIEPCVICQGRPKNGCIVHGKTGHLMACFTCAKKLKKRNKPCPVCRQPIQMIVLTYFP
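Assay system: mammalian cells stably expressing self-ubiquitinating, self-degrading MDM2 E3–luciferase fusion. Quantity: 2000 cells in each well. Medium: DMEM culture medium. Compound dosing: single-point 5 µM. Timing: cell settling 4 h, compound treatment 2 h, both 37 °C. Technique: luciferase luminescence. Read-out basis: percent signal gain over controls, blank-subtracted. Benchmarks: plate controls and plate blanks.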
PERK inh: blocks human PERK kinase; Q9NZJ5; CHO PERK-DD fusion, SEAP luminescence translation reporter; inhibition, % at 5.6 µM; 220,000 tested, 0.17% active; AID 1416;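 active = inhibition above the mean inhibition of all tested compounds plus 3 SD, set separately per screening campaign, cut at about 2.9% in these data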;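 note: PERK kinase domain activated by AP20187 dimerizer at 100 nM; 0% = DMSO with dimerizer and 100% = rapamycin at 8.4 µM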
NF-kB neuron act: raises NF-kB expression in human neuronal cells. fold change at 12.5 µM. AID 1239. NF-kB reporter expression; active compounds read high. 190,000 tested, 1.6% active; in the data active = fold change above about 3.3
An asterisk follows results filed as active; x = no result shown. Shown are actives, neighbours in structure and some others; about 4.5% of the full set was active somewhere.

SMILES	STAT1 activator	APP 5'UTR act	AHR activator	MDM2 E3 inh	PERK inh	NF-kB neuron act
CNc1nnc(SCC(=O)c2cc(C)n(C3CC3)c2C)s1	x	x	1	x	x	x
[O-]/[N+](=C\c1ccco1)c1ccc(Cl)cc1	x	x	37	x	x	x
O=C(Nc1ccc(O)cc1)C1CCCN1S(=O)(=O)c1ccc(F)cc1 (stereo not drawn)	102	2	79*	-18	1	1.7
COc1cccc(C2=NN(S(C)(=O)=O)C(c3cccs3)C2)c1 (stereo not drawn)	108	13	19	-15	-1	1.9
COc1ccc(C(=O)NCCNc2ccccc2[N+](=O)[O-])cc1	148*	163*	4	-14	1	1.1
Cc1ccc(Cc2ccc(C(=O)NNC(N)=S)o2)cc1	98	20	1	-9	0	1.3
CC(=O)N1CCc2ccc(S(=O)(=O)N3CC(C)OC(C)C3)cc21 (stereo not drawn)	108	2	3	-12	0	0.93
CCCC(=O)Nc1nc2c(s1)COc1ccccc1-2	x	x	24	x	x	x
NC(=O)CSc1nnc(-c2ccc3c(c2)OCO3)o1	113	94	13	-6	0	2.4
Oc1ccccc1-c1nc2c3ccccc3c3ccccc3c2[nH]1	x	x	53*	-9	1	x
Cc1ccc2nc(SCC(=O)Nc3cc(C(F)(F)F)ccc3N3CCOCC3)[nH]c2c1	109	-94	10	-12	-2	3.6*
CCn1c(SCC(=O)N2CCC(C)CC2)nc2c(c1=O)SC(C)C2 (stereo not drawn)	x	x	0	x	x	x
CCN=c1scc(-c2ccccc2)n1/N=C/c1ccccn1	170*	166*	-12	-41	0	3
Brc1ccc(-c2nc3ccccc3s2)s1	137*	115	17	-41	0	6.8*
NC1=NC(=O)/C(=C\c2ccco2)S1	x	x	0	x	0	x
Cc1cccc(OCCn2c(=O)n(C)c3ccccc32)c1	143*	85	45	-16	0	3.6*
Cc1csc(SCC(=O)c2cc(C)n(Cc3cccs3)c2C)n1	75	120	-8	-21	0	0.73
CCOC(=O)N1CCN(C(=O)c2cccn3c(=O)c4c5c(sc4nc23)CCCC5)CC1	96	9	13	-19	0	1.1
Cc1ccc(-c2csc(NC(=O)COC(=O)c3cccc(S(=O)(=O)N4CCOCC4)c3)n2)cc1	131*	86	3	-18	0	3.6*
COCCNC(=O)Cn1c(=O)oc2cc(S(=O)(=O)N3CC(C)CC(C)C3)ccc21 (stereo not drawn)	x	x	2	x	x	x
Cc1ccc(C(=O)N/N=c2\sc3ccccc3n2C)cc1	98	18	95*	-3	1	1.2
Cc1cc2ncn(CC3CC3(Cl)Cl)c2cc1C (stereo not drawn)	94	6	-1	-6	1	0.98
CC[C@H](C)[C@H](NC(N)=O)C(=O)NCCc1ccc(Cl)cc1Cl	95	7	0	-8	0	0.97
COc1cc(/C=N/NC(=O)C(Cc2c[nH]c3ccccc23)NC(=O)OCC(C)C)cc([N+](=O)[O-])c1OCc1ccccc1 (stereo not drawn)	105	24	64*	9	0	1
COc1nc(N2CCCC2)nc(-n2nnc(C(C)=O)c2C)n1	104	-9	-9	-36	0	1.1
SMILES	STAT1 activator	APP 5'UTR act	AHR activator	MDM2 E3 inh	PERK inh	NF-kB neuron act
Cc1ccnc(Nc2nc3ccccc3o2)n1	85	140*	23	-44	0	1.5
Cn1c(NCc2c[nH]c3ccccc23)nc2ccccc21	139*	113	74*	-14	-1	3.3*
CCOC(=O)CN(c1ccccc1C)S(=O)(=O)c1ccc(Cl)cc1	x	x	-5	x	x	x
COc1ccc(S(=O)(=O)N2CCOCC2)cc1NC(=O)COC(=O)C1COc2ccccc2O1 (stereo not drawn)	100	-10	1	-14	0	1.1
FC(F)(F)c1cccc(Oc2ccc3c(C(F)(F)F)cc(C(F)(F)F)nc3n2)c1	105	-9	4	-7	3.7*	0.97
CC(C)N(CCCNC(=O)Cn1c(=O)c2cccn2c2ccc(F)cc21)Cc1ccccc1	x	x	3	x	x	x
O=[N+]([O-])c1cccnc1-n1cnc2ccccc21	99	2	1	-4	0	1.1
COc1ccc(-c2cn(-c3ccccc3)c(=S)[nH]2)cc1OC	x	x	43	x	x	x
O=C(Nn1c(SCc2cccc([N+](=O)[O-])c2)nc2ccccc2c1=O)c1ccccc1	150*	119	7	-12	-1	0.96
Cc1cc(Nc2ccccc2)nc(N2CCOCC2)n1	95	13	25	-8	1	1.5
Cc1nc(NC(=O)c2ccccc2)nc2cc3c(cc12)OCO3	129*	34	25	-8	1	1.6
